The values below come from PMC3065024 (Nuclear medicine and biology, 2011).

Data set [1] concerns 9L glioma cells. Put plainly: Uptake mechanism. In kind it is cell-based. Particulars: 30 min incubation. In a few lines: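 The plating, washing, lysis and counting of 9L cells were as in the uptake assay. The radiotracer in PBS was co-incubated with MeAIB, L-Ala, L-Ser, BCH, D-Met or NEM at 0.5, 1 or 5 mM. For sodium dependence, PBS was replaced by Na+-free buffer (143 mM choline chloride, 2.68 mM KCl, 1.47 mM KH2PO4). Incubation was 30 min at 37 °C. Values are normalised to uninhibited uptake in PBS, n = 3.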

The test system of a further data set is 9L tumor. The data set can be described thus: Small animal imaging with a microPET in 9L tumor bearing rats. In kind it is in vivo, F344 rats. Conditions: after intravenous injection, dynamic PET scan. A digest of the protocol:
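Rats bearing 9L xenografts were anaesthetised with 1–2% isoflurane and given 30–37 MBq (0.8–1 mCi) of radiotracer via the lateral tail vein. Dynamic small-animal PET acquisition started at injection and ran 2 h (5 min frames, 0.5 mm3 voxels), with a heating pad for body temperature. Region-of-interest analysis gave tissue time-activity curves.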

The subject of data set [2] is 9L glioma cells. Put plainly: In vitro cell uptake studies in 9L cells. Format: cell-based. Conditions: time course up to 2 h. In a few lines:
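9L gliosarcoma cells were grown in DMEM with 10% FBS and 1% penicillin/streptomycin at 37 °C, 5% CO2. They were seeded at 2.0 × 10^5 cells/well 24 h ahead and rinsed with warm PBS containing Ca2+/Mg2+. Radiotracer in PBS (~500,000 cpm/mL/well) was applied for 5, 30, 60 or 120 min at 37 °C. Cells were washed in ice-cold Ca/Mg-free PBS, lysed in 1 M NaOH and gamma-counted. Uptake is %ID/100 μg Lowry protein, in triplicate.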

The test system of the next data set is 9L xenograft. The data set can be described thus: In vivo biodistribution in Fisher rats with 9L glioma tumors. Particulars: for Tumor uptake: 9L tumor, n = 5; for Tumor uptake / Blood uptake / Bone uptake / Brain uptake / Heart uptake / Kidney uptake / Liver uptake / Lung uptake / Muscle uptake / Pancreas uptake / Skin uptake / Spleen uptake: mean ± SD; for Blood uptake / Bone uptake / Brain uptake / Heart uptake / Kidney uptake / Liver uptake / Lung uptake / Muscle uptake / Pancreas uptake / Skin uptake / Spleen uptake: six rats.

Another data set has as its system LAT2. Conditions: cited from earlier work.
[3] abbreviates: 30 min after single intravenous injection.
Setting [4] is: 60 min after single intravenous injection.

As to `N[C@@H](Cc1ccc(CC[18F])cc1)C(=O)O` [FEP, p-(2-[^18F]fluoroethyl)-L-phenylalanine], the “Inhibition of uptake by BCH” value in the data set with 9L glioma cells [1] (5 mM BCH (system L inhibitor), normalized to uptake in PBS) is given as “more than 98%”. Besides, the “Inhibition of uptake by D-Met” value with 9L glioma cells [1] (D-Met (LAT1 specific inhibitor)) is reported as “very similar effect as BCH”. Further, the “Inhibition of uptake by MeAIB” value with 9L glioma cells [1] (MeAIB (system A inhibitor) 0.5 to 5 mM) is “no inhibition”. For the same compound, the “Sodium dependence of uptake” value with 9L glioma cells [1] (Na+ replaced with choline vs PBS) is “sodium independent”. In the data set on 9L tumor, the “Time for radioactivity in heart and muscle to reach a plateau” value amounted to 20 min. Also, the “Maximum uptake relative to FET” value with 9L glioma cells [2] was “about 1.4 fold”. In the data set on 9L xenograft (setting [3]), this compound displayed a Tumor uptake of 0.82 ± 0.06 % ID/g, a Blood uptake of 0.73 ± 0.08 % ID/g, a Bone uptake of 0.41 ± 0.03 % ID/g and a Brain uptake of 0.53 ± 0.03 % ID/g. In the data set on 9L xenograft (setting [3]), this compound came in with a Heart uptake of 0.70 ± 0.07 % ID/g, a Kidney uptake of 0.72 ± 0.05 % ID/g, a Liver uptake of 0.71 ± 0.07 % ID/g and a Lung uptake of 0.68 ± 0.08 % ID/g. Also, in the data set on 9L xenograft (setting [3]), the Muscle uptake was 0.58 ± 0.05 % ID/g, the Pancreas uptake came out at 2.66 ± 0.20 % ID/g, the Skin uptake came to 0.57 ± 0.07 % ID/g and the Spleen uptake is reported as 0.75 ± 0.06 % ID/g. In addition, in the data set on 9L xenograft (setting [4]), the Tumor uptake amounted to 0.90 ± 0.20 % ID/g, the Blood uptake is 0.65 ± 0.05 % ID/g, the Bone uptake came out at 0.41 ± 0.04 % ID/g and the Brain uptake was 0.52 ± 0.05 % ID/g. In the data set with 9L xenograft (setting [4]), the Heart uptake is 0.63 ± 0.05 % ID/g, the Kidney uptake came out at 0.63 ± 0.05 % ID/g, the Liver uptake amounted to 0.63 ± 0.05 % ID/g and the Lung uptake is recorded as 0.61 ± 0.05 % ID/g. Moreover, in the data set on 9L xenograft (setting [4]), the Muscle uptake is given as 0.62 ± 0.05 % ID/g, the Pancreas uptake was found to be 2.45 ± 0.27 % ID/g, the Skin uptake was 0.60 ± 0.09 % ID/g and the Spleen uptake is 0.69 ± 0.05 % ID/g. In addition, in the data set with 9L xenograft (30 min after injection), the “Tumor to blood ratio” value turned out to be 1.12, the Tumor/Brain ratio amounted to 1.55 and the Tumor/Muscle ratio is given as 1.41. Also, in the data set with 9L xenograft (60 min after injection), the “Tumor to blood ratio” value worked out at 1.38, the Tumor/Brain ratio stood at 1.73 and the “Tumor/Muscle ratio (tumor to background)” value came to 1.45. Also, in the data set with 9L xenograft (bone uptake not significant at 30 and 60 min), the “In vivo metabolic stability (from bone uptake)” value is “metabolically stable”.
With `N[C@@H](Cc1ccc(OCC[18F])cc1)C(=O)O` [FET, O-(2-[^18F]fluoroethyl)-L-tyrosine], the Transport subtype selectivity result with LAT2 is listed as “selectively transported via LAT2”.
